The structures appear in SMILES notation.

In experiment [1] the target is Vasopressin V1a/V2 (Homo sapiens) (UniProt P30518+P37288). Briefly: Selectivity ratio of Ki for human vasopressin V1A receptor to Ki for human vasopressin V2 receptors.
The target in experiment [2] is T1, Vasopressin V2 receptor (Homo sapiens, UniProt P30518). Briefly: Agonist activity at human vasopressin V2 receptor expressed in CHO cells assessed as cAMP accumulation by HTRF assay. It counts as functional, cell-based. An outline of the steps:
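CHO cells with human V2 receptor were grown to subconfluence and serum-starved for 24 h. They were then exposed to test compound for 10 min at 37 °C in α-MEM with 1 mmol/L IBMX and 0.1% BSA, and lysed in PBS with 0.2% Triton X-100. cAMP was read by HTRF. EC50 is the concentration giving 50% of the maximal AVP response. Triplicate.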
Background: cAMP levels reflect the balance of adenylyl cyclase and phosphodiesterase activity.

A further experiment has as its system Rattus norvegicus. Briefly: Antidiuretic activity in water-loaded po dosed Wistar rat assessed as decrease in urinary excretion administered 15 mins prior to water loading measured up to 4 hrs. The settings on record: Urine. It counts as functional. An outline of the steps: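 Male Wistar rats (200–300 g) were pre-screened for at least 70% excretion of an oral water load. They were deprived of feed and water and dosed orally without anesthesia. Distilled water (30 mL/kg po) was given 15 min later, and urine was collected in metabolic cages for 4 h (n = 3–6). Excretion was expressed as % of the loaded volume. ED50, the dose lowering excretion to 50%, came from linear regression.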

For the next experiment, the target named is Vasopressin V1a receptor (Homo sapiens, UniProt P37288). Briefly: Displacement of [3H]vasopressin from human vasopressin V1A receptor expressed in CHO cells by microplate scintillation counting. The class given is cell-based. On the technique in general: In a radioligand displacement assay an active substance lowers the binding of a labelled ligand.
Sequence of Vasopressin V1a receptor (P37288 whole entry): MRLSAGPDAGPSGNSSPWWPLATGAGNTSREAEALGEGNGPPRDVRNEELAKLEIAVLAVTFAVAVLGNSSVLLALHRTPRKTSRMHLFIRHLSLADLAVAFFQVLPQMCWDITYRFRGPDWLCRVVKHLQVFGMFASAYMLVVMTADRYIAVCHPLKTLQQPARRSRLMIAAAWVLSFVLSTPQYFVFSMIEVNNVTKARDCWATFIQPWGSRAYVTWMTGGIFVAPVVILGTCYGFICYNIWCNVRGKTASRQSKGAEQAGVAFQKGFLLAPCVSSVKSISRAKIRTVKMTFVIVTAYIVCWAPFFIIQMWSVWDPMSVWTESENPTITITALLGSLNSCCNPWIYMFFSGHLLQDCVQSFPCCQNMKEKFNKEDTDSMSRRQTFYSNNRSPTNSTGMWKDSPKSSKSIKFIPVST
Experiment [3] deals with T1, Vasopressin V2 receptor. Briefly: Displacement of [3H]vasopressin from human vasopressin V2 receptor expressed in CHO cells by microplate scintillation counting. It counts as cell-based. Summed up:
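Membranes came from human V2-expressing CHO cells: hypotonic lysis, then centrifugation at 1000g and 35,000g at 4 °C. They were incubated with [3H]vasopressin at 0.91 nmol/L final in 50 mmol/L Tris-HCl pH 7.4, filtered on GF/B and washed with ice-cold Tris buffer. Retained radioactivity was scintillation counted. Assays were run in triplicate.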

For experiment [4], the target named is T1, Vasopressin V2 receptor. In words: Intrinsic activity at human vasopressin V2 receptor expressed in CHO cells assessed as cAMP accumulation by HTRF assay relative to AVP. The class given is functional, cell-based. An outline of the steps: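 Intrinsic activity was measured in the cAMP HTRF assay in human V2-CHO cells: 24 h serum-free, then 10 min at 37 °C with 1 mmol/L IBMX. It is the compound's maximal response as a percentage of the maximal AVP response (100%). Assays were run in triplicate.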

Sequence of Vasopressin V1a/V2 (Homo sapiens) (P30518 whole entry, looked up): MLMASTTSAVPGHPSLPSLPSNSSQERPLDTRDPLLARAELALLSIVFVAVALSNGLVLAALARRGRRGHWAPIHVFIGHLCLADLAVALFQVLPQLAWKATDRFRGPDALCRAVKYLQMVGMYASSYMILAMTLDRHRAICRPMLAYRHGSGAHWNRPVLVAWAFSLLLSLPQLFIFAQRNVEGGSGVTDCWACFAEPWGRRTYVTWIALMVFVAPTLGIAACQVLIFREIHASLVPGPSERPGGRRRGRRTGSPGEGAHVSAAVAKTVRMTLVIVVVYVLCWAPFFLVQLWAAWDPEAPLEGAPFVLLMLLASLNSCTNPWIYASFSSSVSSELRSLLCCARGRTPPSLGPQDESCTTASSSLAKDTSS
Sequence of Vasopressin V1a/V2 (Homo sapiens) (P37288 whole entry, looked up): as the sequence (P37288 whole entry) above
T1 sequence (P30518 whole entry): as the sequence (P30518 whole entry, looked up) above

Take `C[C@@H]1CCN(c2ccc(C(=O)N3CCC(F)(F)/C(=C\C(=O)NCCO)c4ccccc43)c(C(F)(F)F)c2)C1`: in experiment [1], the Ratio Ki stood at 2.4. Moreover, the concentration for a half-maximal effect (EC50) (in general, the midpoint of the concentration-response curve) at Vasopressin V2 receptor [2] amounted to 1 nM. For the same compound, in the experiment with Rattus norvegicus, the ED50 (commonly the dose that gives a 50% effect, or the effect in half of the subjects) was found to be 0.04 mg/kg. Further, the Ki (as a rule, a measure of affinity in units of concentration, obtained from inhibition or displacement) is 39 nM at Vasopressin V1a receptor and 16 nM at Vasopressin V2 receptor [3]. Moreover, the Intrinsic activity at Vasopressin V2 receptor [4] was 114%.

Consider `C[C@H]1CCN(c2ccc(C(=O)N3CCC(F)(F)/C(=C\C(=O)NCCO)c4ccccc43)c(Cl)c2)C1`, for which the Ratio Ki in experiment [1] was determined as 1.2. In addition, the EC50 at Vasopressin V2 receptor [2] amounted to 0.98 nM. Besides, the inhibitory constant (Ki) on Vasopressin V1a receptor came out at 17 nM; at Vasopressin V2 receptor [3], 14 nM. The Intrinsic activity on Vasopressin V2 receptor [4] amounted to 109%.

As for `C[C@@H]1CCN(c2ccc(C(=O)N3CCC(F)(F)/C(=C\C(=O)NCCO)c4ccccc43)c(Cl)c2)C1`, in experiment [1], the Ratio Ki was 1. Further, the EC50 at Vasopressin V2 receptor [2] is 0.99 nM. In addition, the inhibition constant Ki at Vasopressin V1a receptor and on Vasopressin V2 receptor [3] was 13 nM throughout. Moreover, the Intrinsic activity on Vasopressin V2 receptor [4] turned out to be 118%.

`Cc1ccn(-c2ccc(C(=O)N3CCC(F)(F)/C(=C\C(=O)NCCO)c4ccccc43)c(Cl)c2)n1`: in experiment [1], the Ratio Ki stood at 2.9. In addition, the ED50 with Rattus norvegicus turned out to be 0.14 mg/kg. The Intrinsic activity at Vasopressin V2 receptor [4] is 93.9%.

For the compound `C[C@H]1CCN(c2ccc(C(=O)N3CCC(F)(F)/C(=C\C(=O)NCCO)c4ccccc43)c(C(F)(F)F)c2)C1`, the Ratio Ki in experiment [1] was determined as 3.1. For the same compound, at Vasopressin V2 receptor [2], the EC50 was found to be 1 nM. The ED50 in the experiment with Rattus norvegicus is 0.012 mg/kg. The Ki amounted to 43 nM on Vasopressin V1a receptor and 14 nM at Vasopressin V2 receptor [3]. Further, the Intrinsic activity at Vasopressin V2 receptor [4] was 111%.

On to `Cc1ccn(-c2ccc(C(=O)N3CCC(F)(F)/C(=C\C(=O)NCCO)c4ccccc43)c(C(F)(F)F)c2)n1`, for which the Ratio Ki in experiment [1] was determined as 2.2. Further, the EC50 at Vasopressin V2 receptor [2] was 2.4 nM. Moreover, in the experiment on Rattus norvegicus, the ED50 was found to be 0.2 mg/kg. The inhibitory constant (Ki) came out at 170 nM on Vasopressin V1a receptor and 78 nM on Vasopressin V2 receptor [3]. The Intrinsic activity on Vasopressin V2 receptor [4] is 115%.
